DDE Tn7 FP inh: inhibitors of Tn7 peptide binding to human fibrin DD(E); inhibition, % at 8.3 µM; actives 0.13% (n = 370,000); P02675; FP displacement of FITC-Tn7 peptide from fibrin DD(E); 0% = median of compound wells per plate;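 active = inhibition above the mean of compounds falling within the control limits plus 3 SD of them, cut at about 14% in these data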
Target sequence (P02675 whole entry, looked up): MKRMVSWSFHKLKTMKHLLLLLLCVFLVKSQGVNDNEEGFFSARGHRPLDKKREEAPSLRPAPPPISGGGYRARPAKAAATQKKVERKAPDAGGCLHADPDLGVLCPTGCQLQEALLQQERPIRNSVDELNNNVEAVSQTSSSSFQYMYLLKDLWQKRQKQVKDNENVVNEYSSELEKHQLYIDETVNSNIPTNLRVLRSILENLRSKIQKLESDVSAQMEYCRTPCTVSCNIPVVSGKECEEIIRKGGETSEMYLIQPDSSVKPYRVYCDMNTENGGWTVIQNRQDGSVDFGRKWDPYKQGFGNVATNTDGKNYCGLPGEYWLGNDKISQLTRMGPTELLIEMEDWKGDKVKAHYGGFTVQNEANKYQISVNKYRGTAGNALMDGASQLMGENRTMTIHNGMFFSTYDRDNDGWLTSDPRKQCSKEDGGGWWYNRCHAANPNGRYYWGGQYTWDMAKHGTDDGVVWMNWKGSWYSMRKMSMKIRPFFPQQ
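System: human fibrin DD(E); quantity: Fibrin-DD(E) at 2 µM final; also added: fluorescent Tn7 probe at 0.1 µM; compound dosing: single nominal test concentration of 8.3 µM per compound; schedule: 10 min preincubation, 3 h with tracer, room temperature; detection: fluorescence polarization of the labelled Tn7 tracer; repeats: one replicate per compound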
DDE Tn6 FP inh: disrupts Tn6 cyclic peptide binding to fibrin D-Dimer-E complex; actives 0.21% (n = 370,000); Fibrin DD(E) TRITC-Tn6 fluorescence polarization displacement; P02675; AID 720509; inhibition, % at 8.3 µM;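 active = inhibition above a per-campaign cutoff: mean of compounds within control limits plus 3 SD, cut at about 15% in these data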
PLCb3 inh: inhibitors of human phospholipase C beta3. Q01970. Purified PLC-beta3, fluorogenic substrate, fluorescence. inhibition, % at 12.2 µM. actives 0.18% (n = 370,000); in the data active = inhibition above about 11%
DNA FID counter: displaces DNA intercalator in HCV helicase counter-screen; DNA fluorescent intercalator displacement, fluorescence; inhibition, % at 7.9 µM; actives 0.17% (n = 290,000); in the data active = inhibition above about 37%;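 note: higher means more ethidium bromide displaced from hairpin DNA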
PLCg1 inh: inhibitors of human phospholipase C gamma1; actives 0.84% (n = 370,000); AID 720700; purified PLC-gamma1, fluorogenic substrate, fluorescence; P19174; inhibition, % at 12.2 µM
PLCgamma1 ctr: counter-screen for PLC-beta3 inhibitors: inhibitors of human PLC-gamma1; shares compounds with PLCg1 inh; purified PLC-gamma1, fluorogenic substrate, fluorescence; inhibition, % at 12.3 µM; actives 3.1% (n = 3,300)
PLCbeta3 conf: human PLC-beta3 inhibition, confirmation; shares compounds with PLCg1 inh; purified PLC-beta3, fluorogenic substrate fluorescence; inhibition, % at 12.3 µM; actives 1% (n = 3,300); in the data active = inhibition above about 11%
Numbers stand for hits. The list is not random: actives were taken first. Their share in the collection is about 1.4%. Cut-off read from the data, not from the text of the source, unless noted: active = inhibition above about 9.5%; inactive = the rest.

What do the screens show for `Cc1cc(NC(=O)c2ccccc2)ncc1NC(=O)c1cccs1`?
DDE Tn7 FP inh: inactive; DDE Tn6 FP inh: inactive; PLCb3 inh: 16.3; DNA FID counter: inactive; PLCg1 inh: inactive; PLCgamma1 ctr: inactive; PLCbeta3 conf: inactive

How did COc1cc(/C=C2\C(=O)N(c3ccccc3)N=C2C)ccc1Oc1ccc([N+](=O)[O-])cc1[N+](=O)[O-] do in these assays?
DDE Tn7 FP inh: inactive; DDE Tn6 FP inh: inactive; PLCb3 inh: inactive; DNA FID counter: inactive; PLCg1 inh: 10.0; PLCgamma1 ctr: inactive; PLCbeta3 conf: inactive

How did Cc1cc(C)c(NC(=O)CN(C)S(=O)(=O)c2ccc3c(c2)n(C)c(=O)c(=O)n3C)c(C)c1 do in these assays?
DDE Tn7 FP inh: inactive; DDE Tn6 FP inh: inactive; PLCb3 inh: inactive; DNA FID counter: inactive; PLCg1 inh: inactive

How did O=C(Nc1cc(C(F)(F)F)ccc1N1CCOCC1)c1ccccc1 do in these assays?
DDE Tn7 FP inh: inactive; DDE Tn6 FP inh: inactive; PLCb3 inh: inactive; DNA FID counter: inactive; PLCg1 inh: inactive

What do the screens show for `CC1(C(=O)Nc2ccc(F)cc2F)CCN1C(=O)Cc1ccccc1` (configuration not stated)?
DDE Tn7 FP inh: inactive; DDE Tn6 FP inh: inactive; PLCb3 inh: inactive; PLCg1 inh: 10.8; PLCgamma1 ctr: inactive; PLCbeta3 conf: inactive

Results for CC(C)C12CN3CC(C(C)C)(CN(C1)C3c1ccc3c(c1)OCO3)C2=O (configuration not stated) ?
DDE Tn7 FP inh: inactive; DDE Tn6 FP inh: inactive; PLCb3 inh: 12.3; DNA FID counter: inactive; PLCg1 inh: inactive; PLCgamma1 ctr: inactive; PLCbeta3 conf: inactive

How did CN(c1ccccc1)S(=O)(=O)c1cccc(NC(=O)c2ccc3ncsc3c2)c1 do in these assays?
DDE Tn7 FP inh: inactive; DDE Tn6 FP inh: inactive; PLCb3 inh: inactive; DNA FID counter: inactive; PLCg1 inh: inactive

How did COC(=O)c1c(NC(=O)CSc2nccn2C)sc(C)c1C do in these assays?
DDE Tn7 FP inh: inactive; DDE Tn6 FP inh: inactive; PLCb3 inh: inactive; PLCg1 inh: inactive

How did CCOc1ccc(NC(=O)COc2ccc(C(=O)NCC3CCCO3)cc2OC)cc1 (configuration not stated) do in these assays?
DDE Tn7 FP inh: inactive; DDE Tn6 FP inh: inactive; PLCb3 inh: inactive; PLCg1 inh: inactive

How did Cc1cccc(NCC(=O)N/N=C\c2cccn2C)c1 do in these assays?
DDE Tn7 FP inh: inactive; DDE Tn6 FP inh: inactive; PLCb3 inh: inactive; DNA FID counter: inactive; PLCg1 inh: 11; PLCgamma1 ctr: inactive; PLCbeta3 conf: inactive

Results for CC(C)c1ccc(CSc2ccc(S(=O)(=O)N3CCOCC3)cn2)cc1 ?
DDE Tn7 FP inh: inactive; DDE Tn6 FP inh: inactive; PLCb3 inh: inactive; PLCg1 inh: inactive

How did CCOC(=O)C1CCN(C(=O)c2ccc(Br)o2)CC1 do in these assays?
DDE Tn7 FP inh: inactive; DDE Tn6 FP inh: inactive; PLCb3 inh: inactive; DNA FID counter: inactive; PLCg1 inh: 10; PLCgamma1 ctr: inactive; PLCbeta3 conf: inactive

Results for CC(C)(C)OC(=O)NCc1ccccc1/C=C/S(=O)(=O)NC1CCCC1 ?
DDE Tn7 FP inh: inactive; DDE Tn6 FP inh: inactive; PLCb3 inh: inactive; PLCg1 inh: inactive

What do the screens show for `COC(=O)[C@]12C[C@H](CC(=O)N3CCCCC3)C(=O)N(Cc3ccc(Cl)cc3Cl)C1=C[C@H](COCc1ccccc1)O[C@@H]2C`?
DDE Tn7 FP inh: inactive; DDE Tn6 FP inh: inactive; PLCb3 inh: inactive; PLCg1 inh: inactive

How did O=C(OCc1ccccc1F)c1cc([N+](=O)[O-])ccc1N1CCOCC1 do in these assays?
DDE Tn7 FP inh: inactive; DDE Tn6 FP inh: inactive; PLCb3 inh: inactive; PLCg1 inh: inactive

Results for Cc1ccc(C(=O)N2CCN(c3ccc([N+](=O)[O-])c(NCc4ccco4)c3)CC2)cc1 ?
DDE Tn7 FP inh: inactive; DDE Tn6 FP inh: inactive; PLCb3 inh: inactive; DNA FID counter: inactive; PLCg1 inh: inactive

What do the screens show for `CCc1c(C)nc(N2CCN(c3ccccc3)CC2)[nH]c1=O`?
DDE Tn7 FP inh: inactive; DDE Tn6 FP inh: inactive; PLCb3 inh: inactive; DNA FID counter: inactive; PLCg1 inh: inactive

How did OC(CNCCc1ccccc1)COc1ccc(OCC(O)CNCCc2ccccc2)cc1 (configuration not stated) do in these assays?
DDE Tn7 FP inh: inactive; DDE Tn6 FP inh: inactive; PLCb3 inh: inactive; DNA FID counter: inactive; PLCg1 inh: inactive

How did CCCCCCOC(=O)C(C#N)c1nc2ccccc2nc1N1CCCCC1 (configuration not stated) do in these assays?
DDE Tn7 FP inh: inactive; DDE Tn6 FP inh: inactive; PLCb3 inh: inactive; DNA FID counter: inactive; PLCg1 inh: inactive

Results for CC(NS(=O)(=O)c1ccc2c(c1)C(=O)c1cc(S(=O)(=O)NC(C)C(=O)O)ccc1-2)C(=O)O (configuration not stated) ?
DDE Tn7 FP inh: inactive; DDE Tn6 FP inh: inactive; PLCb3 inh: inactive; DNA FID counter: inactive; PLCg1 inh: 15; PLCgamma1 ctr: inactive; PLCbeta3 conf: inactive

What do the screens show for `COC(=O)[C@@H]1CCCN1C(=O)[C@@H](NC(=O)OC(C)(C)C)C(C)C`?
DDE Tn7 FP inh: inactive; DDE Tn6 FP inh: inactive; PLCb3 inh: 14.1; PLCg1 inh: inactive; PLCgamma1 ctr: inactive; PLCbeta3 conf: inactive

How did CC(=O)Nc1ccc(-c2ccnc3c2CC(C)(C(=O)NCc2ccc(N4CCN(C)CC4)cc2)O3)cc1 (configuration not stated) do in these assays?
DDE Tn7 FP inh: inactive; DDE Tn6 FP inh: inactive; PLCb3 inh: 11; PLCg1 inh: inactive; PLCgamma1 ctr: inactive; PLCbeta3 conf: inactive

How did Cc1cc(C)n(-c2nc3ccccc3c(=O)n2OCC(=O)N(C)C)n1 do in these assays?
DDE Tn7 FP inh: inactive; DDE Tn6 FP inh: inactive; PLCb3 inh: inactive; DNA FID counter: inactive; PLCg1 inh: inactive

How did COc1ccccc1N(CC(=O)NCCSCc1ccc(Cl)cc1)S(C)(=O)=O do in these assays?
DDE Tn7 FP inh: inactive; DDE Tn6 FP inh: inactive; PLCb3 inh: inactive; DNA FID counter: inactive; PLCg1 inh: inactive

Results for COc1ccc(C(=O)Nc2nnc(C)s2)cc1S(=O)(=O)N1CCOCC1 ?
DDE Tn7 FP inh: inactive; DDE Tn6 FP inh: inactive; PLCb3 inh: inactive; PLCg1 inh: 11.9; PLCgamma1 ctr: inactive; PLCbeta3 conf: inactive

Results for COc1ccc(CCNC(=O)c2c[nH]c3ccccc3c2=O)cc1OC ?
DDE Tn7 FP inh: inactive; DDE Tn6 FP inh: inactive; PLCb3 inh: inactive; DNA FID counter: inactive; PLCg1 inh: inactive

What do the screens show for `Cc1cc2nc(-c3ccc(SCC(=O)Nc4ccc(S(=O)(=O)N5CCCC5)cc4)nc3)[nH]c2cc1C`?
DDE Tn7 FP inh: inactive; DDE Tn6 FP inh: inactive; PLCb3 inh: inactive; DNA FID counter: inactive; PLCg1 inh: inactive

Results for Nc1cc(S(=O)(=O)O)cc([N+](=O)[O-])c1O ?
DDE Tn7 FP inh: inactive; DDE Tn6 FP inh: inactive; PLCb3 inh: inactive; DNA FID counter: inactive; PLCg1 inh: 33.0; PLCgamma1 ctr: 64.3; PLCbeta3 conf: inactive

Results for O=C(Nc1ncc([N+](=O)[O-])s1)C1CCN(S(=O)(=O)c2cnc[nH]2)CC1 ?
DDE Tn7 FP inh: inactive; DDE Tn6 FP inh: inactive; PLCb3 inh: 13; DNA FID counter: inactive; PLCg1 inh: inactive; PLCgamma1 ctr: inactive; PLCbeta3 conf: inactive
